Compounds with a hit are over-represented: about 3.1% of the library has one in this group of screens.
Myeloid diff MLP: induction of myeloid progenitor differentiation, primary screen, cell-based, flow cytometry, MLPCN library; hit rate 1% among 360,000; calls only at 10 µM; ER-HoxA9 myeloid progenitors, lysozyme-GFP differentiation; AID 624256, 2012;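 active = normalized GFP-positive differentiation at or above the plate's own cutoff, the solvent-only control mean plus 3 SD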;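 note: cells exposed to compound for four days before flow analysis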
PP1 inh: PP1-alpha phosphatase inhibitors, primary screen, counter-screen for PP5 inhibitor project, biochemical, fluorescence, OMFP substrate, single point | hit rate 0.9% among 320,000 | inhibition, % at 6.7 µM | AID 2235, 2010 | Serine/threonine-protein phosphatase PP1-alpha catalytic subunit (Homo sapiens), P62136 | purified PP1alpha;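 active = inhibition above the mean inhibition of all tested compounds plus 3 SD, computed separately for each screening campaign, cut at about 15% in these data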
Target sequence (P62136 whole entry, looked up): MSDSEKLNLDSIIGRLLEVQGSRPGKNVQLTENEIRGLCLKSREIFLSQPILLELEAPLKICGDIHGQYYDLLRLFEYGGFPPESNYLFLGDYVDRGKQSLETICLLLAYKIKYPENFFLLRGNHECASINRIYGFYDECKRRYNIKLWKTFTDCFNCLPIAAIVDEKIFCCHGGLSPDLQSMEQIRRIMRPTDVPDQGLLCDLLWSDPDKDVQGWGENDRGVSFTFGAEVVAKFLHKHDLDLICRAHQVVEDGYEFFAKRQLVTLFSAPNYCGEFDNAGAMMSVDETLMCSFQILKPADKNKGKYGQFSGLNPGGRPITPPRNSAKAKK
Fh CTSL1 inh: Fasciola hepatica cathepsin L1 inhibitors, primary screen, counter-screen for PFM18AAP inhibitor project, biochemical, QFRET, fluorogenic peptide substrate; hit rate 0.49% among 300,000; AID 1906, 2009; inhibition, % at 5.96 µM; recombinant F. hepatica cathepsin L1, Z-Leu-Arg-MCA fluorescence;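 active = inhibition above the mean of all tested compounds plus 3 SD, set per screening campaign, cut at about 17% in these data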;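 note: 0% = plate median of test compound wells and 100% = 1 µM Z-Phe-Ala-diazomethylketone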
PP5 inh: PP5 phosphatase inhibitors, primary screen, biochemical, fluorescence; purified PP5c, OMFP substrate fluorescence; inhibition, % at 6.7 µM; hit rate 0.18% among 320,000; AID 1987, 2009;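 active = inhibition above the campaign's mean inhibition across all tested compounds plus 3 SD, cut at about 9.5% in these data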;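 note: 0% = DMSO only and 100% = 100 µM cantharidin control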
core dimer inh: inhibitors of HCV core protein dimerization, primary screen, biochemical, TR-FRET, high-throughput | AID 1899, 2009 | inhibition, % at 5 µM | hit rate 0.33% among 300,000 | TR-FRET GST/Flag-core106 dimerization, 1536-well;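 active = inhibition above the mean of all tested compounds plus 3 SD, set per screening campaign, cut at about 45% in these data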
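Material: GST/Flag-tagged HCV core106 proteins. Incubation: 4 h, 22.5 °C incubation. Read-out basis: inhibition (%) from 671 over 617 nm ratio. Measured by: TR-FRET, excitation 340 nm, emission 617 and 671 nm.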
NadD block: inhibitors of S. aureus NadD, primary screen, biochemical, colorimetric, uHTS; Nicotinate-nucleotide adenylyltransferase NadD (Staphylococcus aureus N315); purified NadD enzyme, colorimetric absorbance read-out; inhibition, % at 20 µM; hit rate 0.78% among 360,000; AID 602399, 2012; in the data active = inhibition above about 26%
NadD conf: inhibitors of S. aureus NadD, confirmation, biochemical, colorimetric, single concentration; shares compounds with NadD block; purified S. aureus NadD, colorimetric enzyme assay; inhibition, % at 20 µM; hit rate 13% among 2,000; in the data active = inhibition mostly above about 42%, no sharp cut-off; inactive = mostly below about 42%
Numbers without * were called inactive; i = inactive; ? = inconclusive; / = not tested or not shown; + = active, no number.

SMILES | Myeloid diff MLP | PP1 inh | Fh CTSL1 inh | PP5 inh | core dimer inh | NadD block | NadD conf
O=C1Cc2c(-c3ccccc3)cc(-c3cccc(Cl)c3)nc2-c2ccccc2N1 | i | / | / | / | / | 37* | 2
O=C(N/N=C/c1ccccc1)c1[nH]c2ccc(Br)cc2c1-c1ccccc1 | ? | -1 | 1 | 1 | -3 | 34* | 44
COc1ccccc1CNC(=O)COC(=O)c1cc(-c2ccco2)nc2ccccc12 | i | 6 | 8 | 1 | 69* | 46* | 39
CCOCc1c(C(=O)NCc2ccccc2CN2CCCC2)oc2ccccc12 | i | -2 | / | 1 | / | 5 | /
Cc1cc(C)c(C(=O)COC(=O)c2c(C)noc2C)cc1C | i | 1 | / | 0 | / | -14 | /
O=C(CSc1nc2c(cnn2-c2ccccc2)c(=O)[nH]1)c1ccc(Cl)cc1 | i | 1 | 1 | 1 | 22 | 37* | -3
Cc1cccc(N2C(=O)N3[C@H]4c5ccccc5OC[C@@H]4[C@@H](c4ccccc4)[C@@]3(C)C2=O)c1 | i | / | / | / | / | -1 | /
O=C(NCc1ccccc1)c1cccc2c1C(=O)c1ccc(/C=C/c3ccccc3)cc1S2(=O)=O | i | / | / | / | / | 34* | -6
O=C(N/N=C/c1c[nH]c2ccccc12)c1cc(-c2ccc(-c3ccccc3)cc2)n[nH]1 | i | 10 | 3 | 4 | 6 | 50* | 47*
CCCCCCCCOC(=O)c1c(CSC(=N)N)n(C)c2cc(Br)c(OC(C)=O)cc12 | i | 17* | 5 | 3 | 2 | 42* | 32
COCCNC(=O)Cn1cc(/C=C(\C#N)C(=O)NC2CCCC2)c2ccccc21 | i | -2 | 1 | 1 | 2 | 4 | /
COc1cccc(/C=C(/C#N)c2ccc(F)cc2)c1OCc1cccc(C(=O)O)c1 | i | 0 | 0 | 3 | 9 | -3 | /
Cc1cccc(C)c1Nc1nnc(SC/C(O)=C(\C#N)c2nc3ccccc3[nH]2)s1 | i | 2 | 2 | -1 | 28 | 32* | 69*
Cc1ccc(CNC(=O)c2cc3c(=O)n4ccccc4nc3n(Cc3ccco3)c2=N)cc1 | i | -1 | -2 | -1 | 29 | 40* | 32
CCN1c2ccccc2NC2C1C(C(C)=O)C(=O)N2c1ccc(Cl)cc1 (stereo not drawn) | + | 5 | 6 | 2 | 9 | 37* | 5
CC(=O)Nc1ccc(S(=O)(=O)N2CCN(c3cc(C)nc4ccccc34)CC2)cc1 | i | -3 | -5 | 1 | -4 | 5 | /
CC[C@]12c3[nH]c4cc(-c5ccco5)ccc4c3CCN1C(=O)[C@@H](CC(=O)NCCC1=CCCCC1)C[C@@H]2C(=O)N1CCN(C(=O)c2ccco2)CC1 | i | / | / | / | / | 33* | 11
Cc1ccc(C)c(NC(=O)C(OC(=O)c2ccc(NC(=O)CC#N)cc2)c2ccccc2)c1 (stereo not drawn) | i | 9 | -4 | 3 | 29 | 37* | 53*
Cc1ccc(NC(=O)CN2C(=O)S/C(=C\c3cccn3-c3cccc(C(=O)O)c3)C2=O)c(C)c1 | i | 0 | -3 | 3 | 23 | 40* | 5
NC(N)=NS(=O)(=O)c1ccc(NC(=S)NC(=O)c2sc3ccccc3c2Cl)cc1 | i | 16* | 3 | 1 | -15 | 43* | 5
COc1ccc(OC)c(NC(=O)CSc2nnc(-c3ccco3)n2-c2ccccc2)c1 | i | -4 | -2 | 3 | -1 | 0 | /
CCc1ccc2c(c1)C1(NN=C(c3ccc(C)cc3)S1)C(=O)N2 (stereo not drawn) | i | 5 | 0 | 2 | 11 | 23 | /
CCc1ccc(C(=O)NNC(=O)c2ccc(OCC(=O)N3CCOCC3)c(OC)c2)cc1 | i | -5 | / | 0 | / | 5 | /
O=C(Nc1nc(C2C3CC4CC(C3)CC2C4)cs1)c1cc2cc([N+](=O)[O-])ccc2oc1=O (stereo not drawn) | i | -1 | -3 | 0 | 5 | 35* | 4
O=C1CC(=C2c3ccccc3-c3ccccc32)C(=O)N1CCN1CCN(c2ccccc2)CC1 | i | 17* | -2 | 4 | 18 | 38* | 27
SMILES | Myeloid diff MLP | PP1 inh | Fh CTSL1 inh | PP5 inh | core dimer inh | NadD block | NadD conf
Cc1ccc(NC(=O)CC2S/C(=N/N=C/C=C/c3ccccc3)NC2=O)cc1Cl (stereo not drawn) | i | 6 | -2 | 2 | 5 | 32* | 7
Cc1cc(C)n(-c2ccc(C(=O)NCC(=O)Nc3cc(Cl)ccc3Cl)cc2)n1 | i | / | / | / | / | -2 | /
Cc1ccc(C(=O)CCC(=O)NNC(=O)c2ccccc2O)cc1 | i | -5 | / | -2 | / | 4 | /
O=C(CC1c2ccccc2C=C(c2ccsc2)N1c1ccc(-c2cccnc2)cc1)C1CC1 (stereo not drawn) | i | / | / | / | / | 33* | 12
CCOC(=O)c1[nH]c2cc3c(cc2c1CCCN1C(=O)c2ccccc2C1=O)OCCO3 | i | -2 | -1 | 5 | 7 | -4 | /
CCn1cc(CN2CCC(n3nccc3NC(=O)c3ccc4c(c3)OCO4)CC2)c(C)n1 | i | 0 | -1 | 2 | 2 | 3 | /
CCCc1ccccc1OCCNS(=O)(=O)c1cc2c(cc1C)OCC(=O)N2 | i | 0 | 0 | 8 | -27 | -17 | /
CCCn1c(C2CCCN2c2nc(-c3cccc(Br)c3)cs2)nc2cc(Cl)c(Cl)cc21 (stereo not drawn) | i | 4 | -2 | 4 | -6 | 36* | 30
COc1ccc(-c2nnc(SCC(=O)N(C)C3CCS(=O)(=O)C3)n2C(C)C)cc1 (stereo not drawn) | i | / | / | / | / | -1 | /

Screening data (PubChem)
